# Measured values from paper PMC4030725 (Molecular pharmaceutics, 2013).
# Read-outs that look alike come from different tables or passages of the source.
# How the values were obtained:
# UGT1A9 = conditions: cited from earlier work
# BCRP = biological target: T1, BCRP (Homo sapiens, UniProt Q9UNQ0); experiment: BCRP-mediated efflux of flavone glucuronides from HeLa-UGT1A9 cells; format: in vitro ADME; conditions: for Log(CLint) / Vmax: BCRP-mediated glucuronide efflux, HeLa-UGT1A9 cells; for Km: efflux kinetic parameter Km, HeLa-UGT1A9 cells (Table 2, unit inferred)
# T1 sequence (Q9UNQ0 1-655): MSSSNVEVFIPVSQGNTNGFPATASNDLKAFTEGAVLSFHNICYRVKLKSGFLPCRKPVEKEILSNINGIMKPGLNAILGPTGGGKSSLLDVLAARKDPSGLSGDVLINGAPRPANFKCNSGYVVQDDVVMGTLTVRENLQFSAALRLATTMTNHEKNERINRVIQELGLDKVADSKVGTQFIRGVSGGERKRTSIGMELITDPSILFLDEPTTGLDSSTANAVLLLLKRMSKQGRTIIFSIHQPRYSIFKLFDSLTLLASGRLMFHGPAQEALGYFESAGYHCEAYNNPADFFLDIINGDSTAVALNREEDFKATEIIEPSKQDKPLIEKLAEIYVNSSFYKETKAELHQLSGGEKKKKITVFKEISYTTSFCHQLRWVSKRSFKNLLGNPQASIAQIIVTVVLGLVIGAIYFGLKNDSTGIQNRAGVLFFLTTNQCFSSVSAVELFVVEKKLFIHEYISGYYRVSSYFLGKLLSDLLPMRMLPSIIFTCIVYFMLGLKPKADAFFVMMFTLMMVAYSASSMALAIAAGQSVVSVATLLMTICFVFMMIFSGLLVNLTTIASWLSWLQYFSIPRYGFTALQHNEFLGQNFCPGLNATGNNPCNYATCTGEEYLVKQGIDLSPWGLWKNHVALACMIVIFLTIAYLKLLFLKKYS
# Summary of the method: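 HeLa cells stably expressing UGT1A9 were used 3 days post-seeding and washed twice with 37°C HBSS (pH 7.4). They were loaded at 37°C with a mono- or dihydroxyflavone aglycone in HBSS, diluted from a 100X DMSO/methanol (1:4) stock. Medium was sampled within the linear time range, quenched with acetonitrile/acetic acid and analysed by UPLC-DAD. Rates (pmol/min/mg protein) were fitted against intracellular glucuronide concentration; CLint = Vmax/Km. n=3.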
# HeLa-UGT1A9 cells [1] = format: in vitro ADME, human; conditions: end of experiment
# Summary of the method: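 After the efflux incubation, cells were washed twice with ice-cold HBSS, collected in HBSS and sonicated for 30 min at 4°C. Lysates were centrifuged at 15,500 rpm for 20 min. Supernatant was mixed with acetonitrile/acetic acid stop solution and glucuronides were quantified by UPLC-DAD. Protein was measured by assay kit against a BSA standard, and concentration was calculated assuming a cell volume of 4 μl/mg protein. n=3.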
# [2] = biological target: T2, Human BCRP (Arg482) membrane vesicles (Homo sapiens, UniProt Q9UNQ0); experiment: Vesicular transport of HF glucuronides in BCRP-overexpressing membrane vesicles; format: in vitro ADME; conditions: for difference in Km between membrane vesicles and HeLa-UGT1A9 cells: BCRP vesicles vs HeLa-UGT1A9 cells; for Km: efflux kinetic parameter Km, BCRP membrane vesicles (Table 2, unit inferred)
# T2 sequence (Q9UNQ0 1-655): T1 sequence (Q9UNQ0 1-655)
# Summary of the method: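 Inside-out human BCRP (Arg482) membrane vesicles were incubated with glucuronide substrate and 5 mM ATP, or AMP as control, in 10 mM MgCl₂/10 mM Tris-HCl (pH 7.4). The reaction was stopped with cold buffer, followed by rapid filtration through glass-fibre filters and ice-cold washes. Filters were extracted in 50% methanol with sonication, centrifuged and analysed by UPLC. ATP-dependent transport was taken as ATP minus AMP values.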
# HeLa-UGT1A9 cells [3] = experiment: Fraction metabolized; format: in vitro ADME, human; conditions: six DHFs compared at five loading concentrations (Fig. 8A)
# [4] = UGT1A9-mediated glucuronidation of the aglycone, ref Wu and Hu [37]
# [5] = loading aglycone concentration 1.25 μM
# [6] = loading aglycone concentration 2.5 μM
# [7] = loading aglycone concentration 5 μM
# [8] = loading aglycone concentration 10 μM
# [9] = loading aglycone concentration 15 μM
# [10] = loading aglycone concentration 20 μM
# [11] = loading aglycone concentration 0.3125 μM
# [12] = loading aglycone concentration 0.625 μM
structure (smiles),measurement,setting,value
"O=c1cc(-c2ccccc2)oc2cccc(O)c12 [5HF, 5-Hydroxyflavone]",Vmax′,UGT1A9; [4],118 pmol/mg/min
same,CLint′(Vmax′/ Km′),UGT1A9,123 µL/min/mg
same,Km,UGT1A9,0.96 µM
same,Log(CLint)′,UGT1A9,2.09
"O=c1cc(-c2cccc(O)c2)oc2ccccc12 [3′HF, 3′-Hydroxyflavone]",Km,UGT1A9; [4],2.02 µM
same,Log(CLint)′,UGT1A9; [4],2.66
same,Vmax′,UGT1A9; [4],926 pmol/mg/min
"O=c1c(O)c(-c2cccc(O)c2)oc2ccccc12 [3,3′ DHF, 3,3′-Dihydroxyflavone]",Km,UGT1A9; [4],0.11 µM
same,Log(CLint)′,UGT1A9; [4],4.44
same,Vmax′,UGT1A9; [4],3100 pmol/mg/min
O=C(O)[C@H]1O[C@@H](Oc2c(-c3ccccc3)oc3ccccc3c2=O)[C@H](O)[C@@H](O)[C@@H]1O [3HF-G],Log(CLint),BCRP,1.23
same,Vmax,BCRP,165.6 ± 10.1 pmol/mg/min
same,Km,BCRP,9.7 µM
same,Intracellular Con. of HFs-G or DHFs-3-O-G,HeLa-UGT1A9 cells [1]; [5],7.14 ± 3.02 µM
same,Intracellular Con. of HFs-G or DHFs-3-O-G,HeLa-UGT1A9 cells [1]; [6],38.56 ± 8.36 µM
same,Intracellular Con. of HFs-G or DHFs-3-O-G,HeLa-UGT1A9 cells [1]; [7],206.98 ± 12.39 µM
same,Intracellular Con. of HFs-G or DHFs-3-O-G,HeLa-UGT1A9 cells [1]; [8],335.57 ± 41.55 µM
same,Intracellular Con. of HFs-G,HeLa-UGT1A9 cells [1]; [9],356.82 ± 94.04 µM
same,Intracellular Con. of HFs-G,HeLa-UGT1A9 cells [1]; [10],280.60 ± 28.78 µM
same,difference in Km between membrane vesicles and HeLa-UGT1A9 cells,[2],approximately 3 fold
same,Km,[2],29 µM
"O=c1c(O)c(-c2ccc(O)cc2)oc2ccccc12 [3,4′DHF, 3,4′-Dihydroxyflavone]",Km,UGT1A9; [4],0.13 µM
same,Vmax′,UGT1A9; [4],1800 pmol/mg/min
"O=c1c(O)c(-c2ccccc2)oc2cc(O)ccc12 [3,7DHF(3-OH), 3,7-Dihydroxyflavone]",Km,UGT1A9; [4],0.22 µM
same,Log(CLint)′,UGT1A9; [4],4.32
same,Vmax′,UGT1A9; [4],4600 pmol/mg/min
"O=c1cc(-c2ccccc2)oc2cc(O)ccc12 [7HF, 7-Hydroxyflavone]",Km,UGT1A9; [4],3.59 µM
same,Log(CLint)′,UGT1A9; [4],3.13
same,Vmax′,UGT1A9; [4],4895 pmol/mg/min
"O=c1c(O)c(-c2ccccc2)oc2cccc(O)c12 [3,5 DHF, 3,5-Dihydroxyflavone]",fmet,HeLa-UGT1A9 cells [3],least sensitive to the rising concentration
same,Km,UGT1A9; [4],0.25 µM
same,Log(CLint)′,UGT1A9; [4],3.88
same,Vmax′,UGT1A9; [4],1900 pmol/mg/min
"O=c1c(O)c(-c2ccccc2)oc2ccccc12 [3HF, 3-Hydroxyflavone]",Km,UGT1A9; [4],0.3 µM
same,Log(CLint)′,UGT1A9; [4],3.84
same,Vmax′,UGT1A9; [4],2100 pmol/mg/min
O=C(O)[C@H]1O[C@@H](Oc2cccc3oc(-c4ccccc4)cc(=O)c23)[C@H](O)[C@@H](O)[C@@H]1O [5HF-G],Log(CLint),BCRP,0.77
same,Vmax,BCRP,283.4 ± 20.0 pmol/mg/min
same,Km,BCRP,48.5 µM
same,Intracellular Con. of HFs-G or DHFs-3-O-G,HeLa-UGT1A9 cells [1]; [5],31.03 ± 0.44 µM
same,Intracellular Con. of HFs-G or DHFs-3-O-G,HeLa-UGT1A9 cells [1]; [6],47.98 ± 3.91 µM
same,Intracellular Con. of HFs-G or DHFs-3-O-G,HeLa-UGT1A9 cells [1]; [7],72.86 ± 2.26 µM
same,Intracellular Con. of HFs-G or DHFs-3-O-G,HeLa-UGT1A9 cells [1]; [8],94.74 ± 11.70 µM
same,Intracellular Con. of HFs-G,HeLa-UGT1A9 cells [1]; [9],18.32 ± 6.47 µM
same,Intracellular Con. of HFs-G,HeLa-UGT1A9 cells [1]; [10],235.51 ± 14.96 µM
same,difference in Km between membrane vesicles and HeLa-UGT1A9 cells,[2],> 10 fold
same,Km,[2],2.9 µM
"O=C(O)[C@H]1O[C@@H](Oc2c(-c3ccc(O)cc3)oc3ccccc3c2=O)[C@H](O)[C@@H](O)[C@@H]1O [3,4′DHF-3-O-G]",Log(CLint),BCRP,0.38
same,Vmax,BCRP,86.0 ± 5.4 pmol/mg/min
same,Intracellular Con. of DHFs-3-O-G,HeLa-UGT1A9 cells [1]; [11],2.67 ± 0.09 µM
same,Intracellular Con. of DHFs-3-O-G,HeLa-UGT1A9 cells [1]; [12],14.27 ± 2.00 µM
same,Intracellular Con. of HFs-G or DHFs-3-O-G,HeLa-UGT1A9 cells [1]; [5],71.15 ± 6.11 µM
same,Intracellular Con. of HFs-G or DHFs-3-O-G,HeLa-UGT1A9 cells [1]; [6],241.60 ± 26.10 µM
same,Intracellular Con. of HFs-G or DHFs-3-O-G,HeLa-UGT1A9 cells [1]; [7],645.32 ± 5.81 µM
same,Intracellular Con. of HFs-G or DHFs-3-O-G,HeLa-UGT1A9 cells [1]; [8],715.62 ± 31.7 µM
"O=c1c(O)c(-c2ccccc2O)oc2ccccc12 [3,2′DHF, 3,2′-Dihydroxyflavone]",Km,UGT1A9; [4],0.67 µM
same,Log(CLint)′,UGT1A9; [4],1.89
same,Vmax′,UGT1A9; [4],52 pmol/mg/min
"O=c1cc(-c2ccc(O)cc2)oc2ccccc12 [4′HF, 4′-Hydroxyflavone]",Km,UGT1A9; [4],1.46 µM
same,Log(CLint)′,UGT1A9; [4],1.83
same,Vmax′,UGT1A9; [4],98.7 pmol/mg/min
"O=c1cc(-c2ccccc2O)oc2ccccc12 [2′HF, 2′-Hydroxyflavone]",Km,UGT1A9; [4],0.4 µM
same,Log(CLint)′,UGT1A9; [4],2.27
same,Vmax′,UGT1A9; [4],74.4 pmol/mg/min
"O=c1c(O)c(-c2ccccc2)oc2ccc(O)cc12 [3,6DHF, 3,6-Dihydroxyflavone]",fmet,HeLa-UGT1A9 cells [3],highest fmet value at all tested concentration
same,Km,UGT1A9; [4],0.62 µM
same,Log(CLint)′,UGT1A9; [4],4.34
same,Vmax′,UGT1A9; [4],13000 pmol/mg/min
"O=C(O)[C@H]1O[C@@H](Oc2c(-c3ccccc3)oc3cccc(O)c3c2=O)[C@H](O)[C@@H](O)[C@@H]1O [3,5DHF-3-O-G]",Log(CLint),BCRP,0.72
same,Vmax,BCRP,67.3 ± 6.2 pmol/mg/min
same,Intracellular Con. of DHFs-3-O-G,HeLa-UGT1A9 cells [1]; [11],2.28 ± 0.68 µM
same,Intracellular Con. of DHFs-3-O-G,HeLa-UGT1A9 cells [1]; [12],4.82 ± 0.02 µM
same,Intracellular Con. of HFs-G or DHFs-3-O-G,HeLa-UGT1A9 cells [1]; [5],14.70 ± 2.60 µM
same,Intracellular Con. of HFs-G or DHFs-3-O-G,HeLa-UGT1A9 cells [1]; [6],53.48 ± 3.45 µM
same,Intracellular Con. of HFs-G or DHFs-3-O-G,HeLa-UGT1A9 cells [1]; [7],242.98 ± 9.46 µM
same,Intracellular Con. of HFs-G or DHFs-3-O-G,HeLa-UGT1A9 cells [1]; [8],416.65 ± 12.34 µM
"O=c1cc(-c2ccccc2)oc2ccc(O)cc12 [6HF, 6-Hydroxyflavone]",Km,UGT1A9; [4],2.27 µM
same,Log(CLint)′,UGT1A9; [4],1.53
same,Vmax′,UGT1A9; [4],76.1 pmol/mg/min
